The text below walks through data of the array DNA melting data of Ke et al. (doi:10.1101/2024.01.08.574731).

The nature of data set [1]: folding enthalpy; higher = less favourable; fluorescence melt of hairpins on a sequencing array, two-state fit. As to conditions: sodium 0.088 M. In a few lines: (§1)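 Two-state fits, bootstrapped, provided melting temperature and folding enthalpy from Cy3 fluorescence normalised to pre-quench Cy3 and to control constructs. Library hairpins with annealed Cy3 and quencher oligos were imaged on a sequenced MiSeq flow cell in 50 mM Na-HEPES pH 8.0, 25 mM NaCl, at 2.5 °C intervals up to 60 °C. Four replicates were combined with inverse-variance weighting. A 9.35 °C upward shift was applied to fitted temperatures to match UV melts.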

A short description of data set [2]: melting temperature; fluorescence melt of hairpins on a sequencing array, two-state fit, raised by 9.35 °C to match UV melts. The settings on record: sodium 0.088 M. In a few lines: as §1

Take GCATTCGGAAACGAGTGC (((.(((....))).))): the folding enthalpy in data set [1] was -46.7 kcal/mol. In data set [2], the Tm is 53 °C.
With GCATTGCCGAAAGGCTGC (((..(((....)))))), the folding enthalpy in data set [1] was -14.8 kcal/mol. For the same sequence, the Tm in data set [2] came out at 46.5 °C.
Turning to GCATTGCGAAAGCACCGC ((..(((....)))..)), the folding enthalpy in data set [1] was -10.7 kcal/mol. Besides, in data set [2], the Tm was determined as 34.5 °C.
Consider GCATTGCGAAAGCGAAGC ((.(.((....)).).)), for which, in data set [1], the folding enthalpy was -14.5 kcal/mol. The Tm in data set [2] turned out to be 38.9 °C.
In the same order, the values of GCATTGCGAAAGCGACGC ((.(.((....)).).)) are -16.6 kcal/mol and 49.3 °C.
In the same order, the values of GCATTGCGAAAGCGAGGC ((.(.((....)).).)) are -21 kcal/mol and 59.1 °C.
In the same order, the values of GCATTGCGAAAGCTCTGC (((..((....))..))) are -23.5 kcal/mol and 39.2 °C.
As for GCATTGCGAAAGCTTTGC (((..((....))..))), the folding enthalpy in data set [1] was -21.4 kcal/mol. Moreover, in data set [2], the Tm was found to be 49.1 °C.
In the same order, the values of GCATTTCGAAAGAAGTGC (((.(((....))).))) are -45.6 kcal/mol and 51.4 °C.
As to GCCAAAGGAAACTCTGGC ((((.((....)).)))), the folding enthalpy in data set [1] was -32.6 kcal/mol. The Tm in data set [2] worked out at 35.4 °C.
In the same order, the values of GCCAACGAAAGTTAAGGC ((((((....)))..))) are -25.6 kcal/mol and 45.8 °C.
Turning to GCCAACGAAAGTTGCGGC ((((((....)))..))), in data set [1], the folding enthalpy is -16.9 kcal/mol. Moreover, the Tm in data set [2] was determined as 51.5 °C.
GCCAACGAAAGTTGTGGC ((((((....)))..))): in data set [1], the folding enthalpy was -18.4 kcal/mol. Also, in data set [2], the Tm came to 48.4 °C.
Turning to GCCAACGAAAGTTTAGGC ((((((....)))..))), in data set [1], the folding enthalpy is -28.2 kcal/mol. In addition, in data set [2], the Tm turned out to be 43.8 °C.
For the sequence GCCAACGGAAACGTCGGC (((.(((....))).))), in data set [1], the folding enthalpy was -42.8 kcal/mol. For the same sequence, in data set [2], the Tm came to 51.1 °C.
For the sequence GCCAAGCGAAAGCAAGGC (((..((....))..))), in data set [1], the folding enthalpy is -23.7 kcal/mol. Moreover, the Tm in data set [2] was found to be 59.2 °C.
In the same order, the values of GCCAAGCGAAAGCCTCGC ((.(.((....)).).)) are -5.93 kcal/mol and 23.1 °C.
In the same order, the values of GCCAAGCGAAAGCTATGC ((..(((....)))..)) are -13.2 kcal/mol and 33.9 °C.
In the case of GCCAAGCGAAAGCTCAGC ((..(((....)))..)), the folding enthalpy in data set [1] was -13.6 kcal/mol. The Tm in data set [2] amounted to 37.3 °C.
Take GCCAAGCGAAAGCTCGGC (((.(((....))).))): the folding enthalpy in data set [1] was -38.9 kcal/mol. Also, the Tm in data set [2] is 57.4 °C.
In the same order, the values of GCCAAGCGAAAGCTTAGC ((.((((....)))).)) are -17.6 kcal/mol and 48.9 °C.
Turning to GCCAAGGGAAACCTTAGC ((.((((....)))).)), in data set [1], the folding enthalpy is -19.3 kcal/mol. Besides, the Tm in data set [2] came out at 33.2 °C.
As for GCCAAGGGAAACCTTGGC (((((((....))))))), in data set [1], the folding enthalpy is -37.5 kcal/mol. Further, in data set [2], the Tm amounted to 68.8 °C.
Regarding GCCAATCCGAAAGGAGGC (((..(((....)))))), the folding enthalpy in data set [1] was -22.2 kcal/mol. Also, in data set [2], the Tm was 47 °C.
For GCCAATGGAAACACTGGC ((((.((....)).)))), the folding enthalpy in data set [1] is -31.9 kcal/mol. Moreover, the Tm in data set [2] stood at 41.9 °C.
In the same order, the values of GCCAATGGAAACATCGGC (((.(((....))).))) are -28.9 kcal/mol and 44 °C.
In the same order, the values of GCCAATGGAAACATTGAC (.(((((....))))).) are -22.2 kcal/mol and 37.7 °C.
Take GCCACACCGAAAGGTGGC (((..(((....)))))): in data set [1], the folding enthalpy was -12.3 kcal/mol. In addition, the Tm in data set [2] was 55.6 °C.
On to GCCACAGGAAACTACGGC (((..((....))..))), for which the folding enthalpy in data set [1] was -30.8 kcal/mol. Moreover, the Tm in data set [2] was found to be 39.5 °C.
For the sequence GCCACCGAAAGGTAAGGC ((((((....)))..))), the folding enthalpy in data set [1] was -26.9 kcal/mol. Besides, in data set [2], the Tm came to 52.6 °C.
As for GCCACCGAAAGGTACGGC ((((((....)))..))), in data set [1], the folding enthalpy was -24.9 kcal/mol. Moreover, in data set [2], the Tm is 49 °C.
Regarding GCCACCGAAAGGTATGGC ((((((....)))..))), the folding enthalpy in data set [1] was -36.9 kcal/mol. The Tm in data set [2] worked out at 52.8 °C.
In the same order, the values of GCCACCGAAAGGTCGGC ((((((....))).))) are -29.9 kcal/mol and 59 °C.
In the same order, the values of GCCACCGAAAGGTCGGGC ((((((....)))..))) are -25.6 kcal/mol and 48 °C.
Regarding GCCACCGAAAGGTTCGGC ((((((....)))..))), in data set [1], the folding enthalpy is -16.8 kcal/mol. Moreover, the Tm in data set [2] was 46.5 °C.
Consider GCCACCGAAAGGTTGGC ((((((....))).))), for which the folding enthalpy in data set [1] is -33.9 kcal/mol. In data set [2], the Tm was determined as 60.5 °C.
In the same order, the values of GCCACCGAAAGGTTGGGC ((((((....)))..))) are -20.8 kcal/mol and 52.6 °C.
For the sequence GCCACCGCGAAAGCGGGC (((..(((....)))))), in data set [1], the folding enthalpy is -7.35 kcal/mol. The Tm in data set [2] turned out to be 47.5 °C.
For the sequence GCCACCGGAAACAGTGGC (((((.(....).))))), in data set [1], the folding enthalpy is -30.7 kcal/mol. Also, the Tm in data set [2] was found to be 52.6 °C.
In the same order, the values of GCCACCGGAAACGACGGC (((..((....))..))) are -24.9 kcal/mol and 41.4 °C.
Regarding GCCACGCGAAAGCATTGC ((.(.((....)).).)), in data set [1], the folding enthalpy was -11.6 kcal/mol. Moreover, the Tm in data set [2] worked out at 28.7 °C.
For GCCACGCGAAAGCGATGC ((..(((....)))..)), in data set [1], the folding enthalpy is -12.7 kcal/mol. Moreover, the Tm in data set [2] amounted to 43.3 °C.
For GCCACGCGAAAGCGGAGC ((..(((....)))..)), the folding enthalpy in data set [1] was -17.1 kcal/mol. Also, the Tm in data set [2] came to 54.4 °C.
In the same order, the values of GCCACGCGAAAGCTTAGC ((.(.((....)).).)) are -6.78 kcal/mol and 30.1 °C.
In the same order, the values of GCCAGAACGAAAGTTGGC (((..(((....)))))) are -35.8 kcal/mol and 49.8 °C.
Consider GCCAGACCGAAAGGTGGC (((..(((....)))))), for which the folding enthalpy in data set [1] was -42.4 kcal/mol. The Tm in data set [2] was determined as 53.7 °C.
In the same order, the values of GCCAGACGAAAGTCGGC (((.(((....)))))) are -27.6 kcal/mol and 66.6 °C.
On to GCCAGAGCGAAAGCTGGC (((..(((....)))))), for which the folding enthalpy in data set [1] was -31.3 kcal/mol. In data set [2], the Tm is 60 °C.
In the case of GCCAGAGGAAACCCTGGC (((((.(....).))))), the folding enthalpy in data set [1] was -41 kcal/mol. For the same sequence, in data set [2], the Tm was found to be 52.4 °C.
With GCCAGAGGAAACTCTGAC (.(((((....))))).), the folding enthalpy in data set [1] was -18.3 kcal/mol. Further, the Tm in data set [2] stood at 38.6 °C.
In the same order, the values of GCCAGCGAAAGCTAAGGC ((((((....)))..))) are -21.2 kcal/mol and 53.7 °C.
As for GCCAGCGAAAGCTCCGGC ((((((....)))..))), in data set [1], the folding enthalpy is -19.9 kcal/mol. For the same sequence, the Tm in data set [2] came to 44.5 °C.
Regarding GCCAGGAAACTGGC (((((....))))), in data set [1], the folding enthalpy was -38.2 kcal/mol. The Tm in data set [2] amounted to 63.2 °C.
For GCCAGGCGAAAGCAAGGC (((..((....))..))), in data set [1], the folding enthalpy is -26.5 kcal/mol. Further, the Tm in data set [2] came out at 60.6 °C.
Take GCCAGGCGAAAGCCACGC ((..(((....)))..)): in data set [1], the folding enthalpy is -13.1 kcal/mol. Also, the Tm in data set [2] stood at 38.8 °C.
For the sequence GCCAGGCGAAAGCCATGC ((..(((....)))..)), the folding enthalpy in data set [1] is -13.6 kcal/mol. Moreover, the Tm in data set [2] is 42.3 °C.
In the same order, the values of GCCAGGCGAAAGCCCTGC ((..(((....)))..)) are -12.4 kcal/mol and 45.1 °C.
In the same order, the values of GCCAGGCGAAAGCCGAGC ((..(((....)))..)) are -13.3 kcal/mol and 52.2 °C.
In the case of GCCAGGCGAAAGCGGGGC (((..((....))..))), the folding enthalpy in data set [1] was -23.9 kcal/mol. Besides, the Tm in data set [2] is 63.2 °C.
In the same order, the values of GCCAGGCGAAAGCTTTGC ((.(.((....)).).)) are -11.5 kcal/mol and 33.4 °C.
In the same order, the values of GCCAGTCGAAAGACGGC (((.(((....)))))) are -33.8 kcal/mol and 61.6 °C.
In the same order, the values of GCCAGTTCGAAAGAAGGC (((..(((....)))))) are -20.2 kcal/mol and 37.1 °C.
Take GCCATACCGAAAGGTGGC (((..(((....)))))): the folding enthalpy in data set [1] is -24.4 kcal/mol. Besides, in data set [2], the Tm was 53.4 °C.
In the same order, the values of GCCATACGAAAGTAGGGC (((.(((....))).))) are -38 kcal/mol and 60.5 °C.
In the same order, the values of GCCATCGAAAGATACGGC ((((((....)))..))) are -26.4 kcal/mol and 41.5 °C.
In the same order, the values of GCCATCGAAAGATAGGC ((((((....))).))) are -30.3 kcal/mol and 50.1 °C.
Turning to GCCATCGGAAACGATGAC (.(((((....))))).), the folding enthalpy in data set [1] was -16 kcal/mol. Moreover, in data set [2], the Tm was determined as 48.6 °C.
In the same order, the values of GCCATGACGAAAGTCGGC (((..(((....)))))) are -20 kcal/mol and 51 °C.
Regarding GCCATGCGAAAGCACAGC ((..(((....)))..)), the folding enthalpy in data set [1] is -11.2 kcal/mol. Besides, the Tm in data set [2] amounted to 36.6 °C.
In the same order, the values of GCCATGGGAAACCATAGC ((.((((....)))).)) are -25.6 kcal/mol and 36.5 °C.
GCCATTCCGAAAGGAGGC (((..(((....)))))): the folding enthalpy in data set [1] was -18.4 kcal/mol. In addition, the Tm in data set [2] is 44.2 °C.
In the same order, the values of GCCATTTCGAAAGAAGGC (((..(((....)))))) are -25.1 kcal/mol and 33.1 °C.
Regarding GCCCAAACGAAAGTTGGC (((..(((....)))))), the folding enthalpy in data set [1] was -19.2 kcal/mol. Besides, the Tm in data set [2] came out at 45 °C.
